Data: ChEMBL document CHEMBL5724801, “EUbOPEN Chemogenomics Library - Multiplex” (2024)
Where “and” joins values, the source holds several entries; their conditions need not be identical. Equal values may be shown once.

Tests used:
HEK-293T = test: Multiplex assay against HEK293T; format: toxicity, cell-based; conditions: human
Method in brief: (§1)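 Cells stained live at seeding with Hoechst33342, BioTracker Green Microtubule Cytoskeleton Dye, MitoTracker Red and Annexin V Alexa Fluor 680 were imaged on a CQ1 microscope at 37°C and 5% CO2 after compound addition. Their classification by CellPathfinder machine-learning gating ran from Hoechst high-intensity objects versus normal cells, to healthy, pyknosed or fragmented nuclei among normal cells, to mitotic or apoptotic among pyknosed cells. Tubulin, mitochondrial-mass and membrane-permeability phenotypes are per cents of healthy-nucleus cells.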

Fibroblast = test: Multiplex assay against human fibroblast; format: toxicity, cell-based; method in brief: as §1
[1] = 24 h, 1 µM, compound concentration 1 uM
[2] = 24 h, 10 µM, compound concentration 10 uM
[3] = 48 h, 1 µM, compound concentration 1 uM
[4] = 48 h, 10 µM, compound concentration 10 uM
[5] = 12 h, 1 µM, compound concentration 1 uM
[6] = 12 h, 10 µM, compound concentration 10 uM

With `CC(C)c1ccc(/C=N/NC(=O)c2ccc(O)cc2)cc1` the “Population Tubulin-Different-Phenotype (%)” value (HEK-293T; [1]) was 14.59% and 5.08%, the “Population Apoptotic (%)” value (HEK-293T; [2]) was 14.4% and 12.98% and the “Population Fragmented Nuclei (%)” value (HEK-293T; [2]) was 6.23% and 2.06%. The “Population Healthy Nuclei (%)” value (HEK-293T; [2]) was 70.88% and 30.41%, the “Population Hoechst High Intensity Objects (%)” value (HEK-293T; [2]) was 0% and the “Population Membrane Permeable-Phenotype (%)” value (HEK-293T; [2]) was 0.78% and 0%. For the same compound, the “Population Mitochondria Different-Phenotype (%)” value (HEK-293T; [2]) was 15.5% and 15.25%, the “Population Mitotic Cells (%)” value (HEK-293T; [2]) was 85.6% and 87.02% and the “Population Normal (%)” value (HEK-293T; [2]) was 100%. The “Population Pyknosed Nuclei (%)” value (HEK-293T; [2]) was 22.89% and 67.53%, the “Population Tubulin-Different-Phenotype (%)” value (HEK-293T; [2]) was 5.43% and 1.69% and the “Total Cell Count” value (HEK-293T; [2]) was 546 and 194. For the same compound, the “Population Apoptotic (%)” value (HEK-293T; [3]) was 8.44% and 19.78%, the “Population Fragmented Nuclei (%)” value (HEK-293T; [3]) was 2.76% and 1.47% and the “Population Healthy Nuclei (%)” value (HEK-293T; [3]) was 85.78% and 53.92%. The “Population Hoechst High Intensity Objects (%)” value (HEK-293T; [3]) was 0.15% and 0%, the “Population Membrane Permeable-Phenotype (%)” value (HEK-293T; [3]) was 4.34% and 1.82% and the “Population Mitochondria Different-Phenotype (%)” value (HEK-293T; [3]) was 13.72% and 24.55%. For the same compound, the “Population Mitotic Cells (%)” value (HEK-293T; [3]) was 91.56% and 80.22%, the “Population Normal (%)” value (HEK-293T; [3]) was 99.85% and 100% and the “Population Apoptotic (%)” value (HEK-293T; [4]) was 10.39% and 16.36%. For the same compound, the “Population Fragmented Nuclei (%)” value (HEK-293T; [4]) was 4.43% and 3.38%, the “Population Healthy Nuclei (%)” value (HEK-293T; [4]) was 84.38% and 70.05% and the “Population Hoechst High Intensity Objects (%)” value (HEK-293T; [4]) was 0.22% and 0%. For the same compound, the “Population Membrane Permeable-Phenotype (%)” value (HEK-293T; [4]) was 1.81% and 0.69%, the “Population Mitochondria Different-Phenotype (%)” value (HEK-293T; [4]) was 7.58% and 15.17% and the “Population Mitotic Cells (%)” value (HEK-293T; [4]) was 89.61% and 83.64%. For the same compound, the “Population Normal (%)” value (HEK-293T; [4]) was 99.78% and 100%, the “Population Pyknosed Nuclei (%)” value (HEK-293T; [4]) was 11.19% and 26.57% and the “Population Tubulin-Different-Phenotype (%)” value (HEK-293T; [4]) was 1.03% and 9.66%. The “Population Apoptotic (%)” value (Fibroblast; [5]) was 12.07% and 15.38%, the “Population Fragmented Nuclei (%)” value (Fibroblast; [5]) was 10.89% and 4% and the “Population Healthy Nuclei (%)” value (Fibroblast; [5]) was 60.4% and 76.5%. The “Population Hoechst High Intensity Objects (%)” value (Fibroblast; [5]) was 0%, the “Population Membrane Permeable-Phenotype (%)” value (Fibroblast; [5]) was 4.1% and 2.61% and the “Population Mitochondria Different-Phenotype (%)” value (Fibroblast; [5]) was 6.56% and 9.15%. For the same compound, the “Population Mitotic Cells (%)” value (Fibroblast; [5]) was 87.93% and 84.62%, the “Population Normal (%)” value (Fibroblast; [5]) was 100% and the “Population Pyknosed Nuclei (%)” value (Fibroblast; [5]) was 28.71% and 19.5%. The “Population Tubulin-Different-Phenotype (%)” value (Fibroblast; [5]) was 12.3% and 17.65%, the “Total Cell Count” value (Fibroblast; [5]) was 202 and 200 and the “Population Fragmented Nuclei (%)” value (Fibroblast; [6]) was 13.41% and 4.65%. The “Population Healthy Nuclei (%)” value (Fibroblast; [6]) was 61.45% and 73.02%, the “Population Hoechst High Intensity Objects (%)” value (Fibroblast; [6]) was 0% and the “Population Membrane Permeable-Phenotype (%)” value (Fibroblast; [6]) was 8.18% and 2.55%. The “Population Mitochondria Different-Phenotype (%)” value (Fibroblast; [6]) was 6.36% and 9.55%, the “Population Mitotic Cells (%)” value (Fibroblast; [6]) was 95.56% and 77.08% and the “Population Normal (%)” value (Fibroblast; [6]) was 100%. For the same compound, the “Population Pyknosed Nuclei (%)” value (Fibroblast; [6]) was 25.14% and 22.33%, the “Population Tubulin-Different-Phenotype (%)” value (Fibroblast; [6]) was 20% and 17.2% and the “Total Cell Count” value (Fibroblast; [6]) was 179 and 215. The “Population Apoptotic (%)” value (Fibroblast; [1]) was 15% and 14.81%, the “Population Fragmented Nuclei (%)” value (Fibroblast; [1]) was 10.53% and 4.39% and the “Population Healthy Nuclei (%)” value (Fibroblast; [1]) was 71.93% and 82.44%. The “Population Hoechst High Intensity Objects (%)” value (Fibroblast; [1]) was 0%, the “Population Membrane Permeable-Phenotype (%)” value (Fibroblast; [1]) was 1.83% and 3.55% and the “Population Mitochondria Different-Phenotype (%)” value (Fibroblast; [1]) was 4.27% and 7.1%. For the same compound, the “Population Mitotic Cells (%)” value (Fibroblast; [1]) was 85% and 85.19%, the “Population Normal (%)” value (Fibroblast; [1]) was 100% and the “Population Pyknosed Nuclei (%)” value (Fibroblast; [1]) was 17.54% and 13.17%. For the same compound, the “Population Tubulin-Different-Phenotype (%)” value (Fibroblast; [1]) was 12.2% and 18.34%, the “Total Cell Count” value (Fibroblast; [1]) was 228 and 205 and the “Population Fragmented Nuclei (%)” value (Fibroblast; [2]) was 10.93% and 4.82%. For the same compound, the “Population Healthy Nuclei (%)” value (Fibroblast; [2]) was 66.12% and 76.75%, the “Population Hoechst High Intensity Objects (%)” value (Fibroblast; [2]) was 0% and the “Population Membrane Permeable-Phenotype (%)” value (Fibroblast; [2]) was 5.79% and 3.43%. The “Population Mitochondria Different-Phenotype (%)” value (Fibroblast; [2]) was 7.44% and 5.14%, the “Population Mitotic Cells (%)” value (Fibroblast; [2]) was 95.24% and 83.33% and the “Population Normal (%)” value (Fibroblast; [2]) was 100%. The “Population Pyknosed Nuclei (%)” value (Fibroblast; [2]) was 22.95% and 18.42%, the “Population Tubulin-Different-Phenotype (%)” value (Fibroblast; [2]) was 14.88% and 16% and the “Total Cell Count” value (Fibroblast; [2]) was 183 and 228. For the same compound, the “Population Apoptotic (%)” value (Fibroblast; [3]) was 27.27% and 44.44%, the “Population Fragmented Nuclei (%)” value (Fibroblast; [3]) was 8% and 5.96% and the “Population Healthy Nuclei (%)” value (Fibroblast; [3]) was 87.11% and 89.91%. For the same compound, the “Population Hoechst High Intensity Objects (%)” value (Fibroblast; [3]) was 0%, the “Population Membrane Permeable-Phenotype (%)” value (Fibroblast; [3]) was 1.02% and 3.57% and the “Population Mitotic Cells (%)” value (Fibroblast; [3]) was 72.73% and 55.56%. For the same compound, the “Population Normal (%)” value (Fibroblast; [3]) was 100%, the “Population Pyknosed Nuclei (%)” value (Fibroblast; [3]) was 4.89% and 4.13% and the “Population Tubulin-Different-Phenotype (%)” value (Fibroblast; [3]) was 9.18% and 15.31%. For the same compound, the “Total Cell Count” value (Fibroblast; [3]) was 225 and 218, the “Population Apoptotic (%)” value (Fibroblast; [4]) was 40% and 30% and the “Population Fragmented Nuclei (%)” value (Fibroblast; [4]) was 13.54% and 4.26%. The “Population Healthy Nuclei (%)” value (Fibroblast; [4]) was 78.65% and 87.23%, the “Population Hoechst High Intensity Objects (%)” value (Fibroblast; [4]) was 0% and the “Population Membrane Permeable-Phenotype (%)” value (Fibroblast; [4]) was 3.31% and 2.44%. For the same compound, the “Population Mitochondria Different-Phenotype (%)” value (Fibroblast; [4]) was 6.62% and 1.95%, the “Population Mitotic Cells (%)” value (Fibroblast; [4]) was 60% and 70% and the “Population Normal (%)” value (Fibroblast; [4]) was 100%. The “Population Pyknosed Nuclei (%)” value (Fibroblast; [4]) was 7.81% and 8.51%, the “Population Tubulin-Different-Phenotype (%)” value (Fibroblast; [4]) was 10.6% and 14.63% and the “Total Cell Count” value (Fibroblast; [4]) was 192 and 235.
